From ChEMBL document CHEMBL3352717, “Identification of the first inhibitor of the GBP1:PIM1 interaction. Implications for the development of a new class of anticancer agents against paclitaxel resistant cancer cells” (J Med Chem, 2014)
Calls of active or inactive are those of the source. The calls are words filed in the database; no cut-off is given here.

target: T1, Interferon-induced guanylate-binding protein 1/Serine/threonine-protein kinase pim-1 (Homo sapiens) (UniProt P11309+P32455); assay: Inhibition of GBP1-PIM1 interaction in human SKOV3 cells at 100 nM after 3 hrs by co-immunoprecepitation method; assay type: cell-based; conditions: SK-OV-3
How it was run: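 SKOV3 cells treated 3 h with compound; cells scraped, lysed, PIM1 immunoprecipitated (anti-IgG negative control); co-precipitated GBP1 detected by Western blot with anti-GBP1 (67 kD band, antibodies 1:200 in 5% milk–TBST). Bands quantified by densitometry; DMSO vehicle control.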

T1 sequence (P11309 whole entry, looked up): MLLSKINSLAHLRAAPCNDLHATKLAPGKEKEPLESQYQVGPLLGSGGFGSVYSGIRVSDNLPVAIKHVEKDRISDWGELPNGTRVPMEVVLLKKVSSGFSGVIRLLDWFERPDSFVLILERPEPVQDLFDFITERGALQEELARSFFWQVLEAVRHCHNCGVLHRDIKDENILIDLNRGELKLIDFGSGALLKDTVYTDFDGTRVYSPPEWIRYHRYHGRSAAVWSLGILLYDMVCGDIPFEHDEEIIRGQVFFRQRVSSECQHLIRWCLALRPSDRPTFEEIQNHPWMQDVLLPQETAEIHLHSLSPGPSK
T1 sequence (P32455 whole entry, looked up): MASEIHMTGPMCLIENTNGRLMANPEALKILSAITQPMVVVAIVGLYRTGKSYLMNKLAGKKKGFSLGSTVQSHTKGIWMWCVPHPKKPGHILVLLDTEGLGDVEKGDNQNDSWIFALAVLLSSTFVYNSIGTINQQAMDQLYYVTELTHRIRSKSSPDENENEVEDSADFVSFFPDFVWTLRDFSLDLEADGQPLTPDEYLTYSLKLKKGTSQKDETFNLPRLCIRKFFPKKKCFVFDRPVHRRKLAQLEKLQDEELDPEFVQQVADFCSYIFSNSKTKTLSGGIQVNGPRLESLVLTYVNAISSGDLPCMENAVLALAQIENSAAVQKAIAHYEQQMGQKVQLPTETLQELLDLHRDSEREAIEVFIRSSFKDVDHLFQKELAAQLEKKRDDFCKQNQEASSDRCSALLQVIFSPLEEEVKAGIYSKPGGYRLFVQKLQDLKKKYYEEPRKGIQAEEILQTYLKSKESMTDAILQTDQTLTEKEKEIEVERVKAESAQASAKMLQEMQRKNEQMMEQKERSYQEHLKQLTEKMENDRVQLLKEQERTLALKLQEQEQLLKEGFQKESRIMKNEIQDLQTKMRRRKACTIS

SMILES	inhibition
COc1ccc2c(c1)N(CCO)C1=C(C(=O)OC1)C2c1cc(OC)c(OC)c(OC)c1 (configuration not stated)	inactive
COc1ccc2c(c1)N(CCO)C1=C(C(=O)OC1)C2c1ccccc1 (configuration not stated)	Active

target: T1, Interferon-induced guanylate-binding protein 1/Serine/threonine-protein kinase pim-1 (Homo sapiens); assay: Inhibition of GBP1 (unknown origin)-PIM1 (unknown origin) interaction at 100 nM by SPR analysis; assay type: protein assay; conditions: not given
How it was run: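 Recombinant PIM1 amine-coupled (50 μg/mL in acetate pH 5.5, ~2000 RU) on an EDC/S-NHS-activated GLM chip; blank acetate-treated channel as reference. Compound co-injected with GBP1 280 nM in TBST, 30 μL/min for 120 s, 15 min dissociation. Carbonic anhydrase 280 nM was the negative control. % inhibition = RU with compound over RU with GBP1 alone; runs done at least three times.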

SMILES	inhibition
COc1cccc(C2C3=C(COC3=O)N(CCO)c3cc4c(cc32)CCC4)c1 (configuration not stated)	inactive
O=C1OCC2=C1C(c1cccc(Cl)c1)c1cc3c(cc1N2CCO)OCO3 (configuration not stated)	inactive
COc1ccc(C2C3=C(COC3=O)N(CCO)c3cc4c(cc32)CCC4)cc1OC (configuration not stated)	inactive
COc1cc(C2C3=C(COC3=O)N(CCO)c3cc4c(cc32)OCCO4)cc(OC)c1OC (configuration not stated)	inactive
COc1cc(C2C3=C(COC3=O)N(CCO)c3cc4c(cc32)OCCO4)cc(OC)c1O (configuration not stated)	inactive
COc1cc(C2C3=C(COC3=O)N(CCO)c3cc4c(cc32)OCO4)cc(OC)c1O (configuration not stated)	inactive
COc1ccc2c(c1)N(CCO)C1=C(C(=O)OC1)C2c1cccc(Br)c1 (configuration not stated)	10%
COc1ccc2c(c1)N(CCO)C1=C(C(=O)OC1)C2c1ccc(OC)c(OC)c1 (configuration not stated)	inactive
COc1ccc(C2C3=C(COC3=O)N(CCO)c3cc4c(cc32)CCC4)cc1 (configuration not stated)	inactive
COc1cc2c(cc1OC)N(CCO)C1=C(C(=O)OC1)C2c1cccc(Br)c1 (configuration not stated)	10%
O=C1OCC2=C1C(c1cccc(Br)c1)c1cc3c(cc1N2CCO)OCCO3 (configuration not stated)	inactive
COc1cc(C2C3=C(COC3=O)N(CCO)c3cc4c(cc32)OCO4)cc(OC)c1OC (configuration not stated)	inactive
COc1cc(C2C3=C(COC3=O)N(CCO)c3cc4c(cc32)CCC4)cc(OC)c1OC (configuration not stated)	inactive
COc1cc(C2C3=C(COC3=O)N(CCO)c3cc4c(cc32)CCC4)cc(OC)c1O (configuration not stated)	inactive
COc1ccc2c(c1)N(CCO)C1=C(C(=O)OC1)C2c1ccccc1 (configuration not stated)	65%
COc1cccc(C2C3=C(COC3=O)N(CCO)c3cc(OC)ccc32)c1 (configuration not stated)	10%
O=C1OCC2=C1C(c1cccc(Cl)c1)c1cc3c(cc1N2CCO)OCCO3 (configuration not stated)	inactive
COc1cccc(C2C3=C(COC3=O)N(CCO)c3cc4c(cc32)OCO4)c1 (configuration not stated)	inactive
COc1cccc(C2C3=C(COC3=O)N(CCO)c3cc4c(cc32)OCCO4)c1 (configuration not stated)	inactive
O=C1OCC2=C1C(c1ccccc1)c1cc3c(cc1N2CCO)CCC3 (configuration not stated)	inactive
COc1cc2c(cc1OC)N(CCO)C1=C(C(=O)OC1)C2c1cc(OC)c(OC)c(OC)c1 (configuration not stated)	10%
COc1ccc(C2C3=C(COC3=O)N(CCO)c3cc4c(cc32)OCO4)cc1 (configuration not stated)	inactive

Continued, values first:

inhibition	SMILES
inactive	COc1ccc(C2C3=C(COC3=O)N(CCO)c3cc(OC)c(OC)cc32)cc1 (configuration not stated)
inactive	O=C1OCC2=C1C(c1cccc(Cl)c1)c1cc3c(cc1N2CCO)CCC3 (configuration not stated)
inactive	COc1ccc(C2C3=C(COC3=O)N(CCO)c3cc4c(cc32)OCO4)cc1OC (configuration not stated)
inactive	COc1ccc(C2C3=C(COC3=O)N(CCO)c3cc4c(cc32)OCCO4)cc1 (configuration not stated)
inactive	CCc1ccc2c(c1)N(CCO)C1=C(C(=O)OC1)C2c1cc(OC)c(OC)c(OC)c1 (configuration not stated)
10%	COc1cccc(C2C3=C(COC3=O)N(CCO)c3cc(OC)c(OC)cc32)c1 (configuration not stated)
inactive	CCc1ccc2c(c1)N(CCO)C1=C(C(=O)OC1)C2c1ccc(Cl)c(Cl)c1 (configuration not stated)
10%	COc1ccc2c(c1)N(CCO)C1=C(C(=O)OC1)C2c1cc(OC)c(OC)c(OC)c1 (configuration not stated)
inactive	COc1cc2c(cc1OC)N(CCO)C1=C(C(=O)OC1)C2c1ccccc1 (configuration not stated)
inactive	O=C1OCC2=C1C(c1ccc(Cl)c(Cl)c1)c1cc3c(cc1N2CCO)OCCO3 (configuration not stated)
inactive	O=C1OCC2=C1C(c1cccc(Br)c1)c1cc3c(cc1N2CCO)CCC3 (configuration not stated)
10%	COc1ccc(C2C3=C(COC3=O)N(CCO)c3cc(OC)c(OC)cc32)cc1OC (configuration not stated)
inactive	O=C1OCC2=C1C(c1ccccc1)c1cc3c(cc1N2CCO)OCO3 (configuration not stated)
inactive	COc1ccc(C2C3=C(COC3=O)N(CCO)c3cc4c(cc32)OCCO4)cc1OC (configuration not stated)
10%	COc1ccc(C2C3=C(COC3=O)N(CCO)c3cc(OC)ccc32)cc1 (configuration not stated)
inactive	O=C1OCC2=C1C(c1ccc(Cl)c(Cl)c1)c1cc3c(cc1N2CCO)CCC3 (configuration not stated)
inactive	CCc1ccc2c(c1)N(CCO)C1=C(C(=O)OC1)C2c1cccc(Br)c1 (configuration not stated)
inactive	COc1cc2c(cc1OC)N(CCO)C1=C(C(=O)OC1)C2c1ccc(Cl)c(Cl)c1 (configuration not stated)
inactive	CCc1ccc2c(c1)N(CCO)C1=C(C(=O)OC1)C2c1ccccc1 (configuration not stated)
inactive	O=C1OCC2=C1C(c1ccccc1)c1cc3c(cc1N2CCO)OCCO3 (configuration not stated)
10%	COc1cc2c(cc1OC)N(CCO)C1=C(C(=O)OC1)C2c1cccc(Cl)c1 (configuration not stated)
10%	CCc1ccc2c(c1)N(CCO)C1=C(C(=O)OC1)C2c1cccc(Cl)c1 (configuration not stated)

target: T1, Interferon-induced guanylate-binding protein 1/Serine/threonine-protein kinase pim-1 (Homo sapiens); assay: Inhibition of GBP1 (unknown origin)-PIM1 (unknown origin) interaction by SPR analysis; assay type: protein assay; conditions: not given
How it was run: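 Recombinant PIM1 (50 μg/mL in acetate buffer pH 5.5) amine-coupled to GLM chip via EDC/S-NHS (~2000 RU); compound (0.1, 1, 10, 100 nM) co-injected with GBP1 280 nM in TBST, 30 μL/min, 120 s, 15 min dissociation; DMSO 0.2% v/v. CA 280 nM negative control. % inhibition = RU with compound over GBP1-alone maximum; runs at least three times.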

SMILES	inhibition
COc1ccc2c(c1)N(CCO)C1=C(C(=O)OC1)C2c1ccccc1 (configuration not stated)	Dose-dependent effect
